Source: ChEMBL document CHEMBL4130495, “Design, synthesis and biological evaluations of N-Hydroxy thienopyrimidine-2,4-diones as inhibitors of HIV reverse transcriptase-associated RNase H” (Eur J Med Chem, 2017)

Columns and labels:
[1] = molecular target: Gag-Pol polyprotein (Human immunodeficiency virus type 1 group M subtype B (isolate HXB2)(HIV-1), UniProt P04585); experiment: Inhibition of polymerase activity of recombinant HIV1 reverse polymerase assessed as reduction in extension of an 18 nucleotide DNA primer using template/primer and dNTPs incubated for 30 mins; parameters: species or system Human immunodeficiency virus 1
Summary of the method: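 Recombinant HIV-1 RT (20 nM) was used with 40 nM template/primer (18-nt DNA primer annealed to a 100-nt DNA template) and 10 µM dNTPs in 50 mM Tris pH 7.8, 50 mM NaCl, with 1% DMSO and increasing compound concentrations. Reactions were started with 6 mM MgCl₂, run 30 min at 37 °C, and stopped with 100 mM EDTA. IC50 is reported as mean ± SD of ≥2 independent experiments.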

[2] = test system: P4R5; experiment: Cytotoxicity in human P4R5 cells assessed as reduction in cell viability by MTS assay
[3] = test system: Human immunodeficiency virus 1; experiment: Antiviral activity against HIV1 infected in human P4R5 cells assessed as reduction in viral infection preincubated with cells for 24 hrs followed by viral infection measured after 48 hrs by fluorescence based beta-galactosidase reporter gene based MAGI assay; type: functional, organism-based
[4] = molecular target: Human immunodeficiency virus type 1 integrase (Human immunodeficiency virus 1, UniProt Q7ZJM1); experiment: Inhibition of HIV1 integrase pre-incubated for 10 mins before DNA substrate addition and measured after 30 mins
[5] = molecular target: Human immunodeficiency virus type 1 reverse transcriptase (Human immunodeficiency virus 1, UniProt Q72547); experiment: Inhibition of RNH activity of recombinant HIV1 reverse transcriptase RNase H assessed as reduction in internal cleavage of RNA strand using RNA/DNA duplex substrate HTS-1

Sequence of Human immunodeficiency virus type 1 integrase (Q7ZJM1 whole entry): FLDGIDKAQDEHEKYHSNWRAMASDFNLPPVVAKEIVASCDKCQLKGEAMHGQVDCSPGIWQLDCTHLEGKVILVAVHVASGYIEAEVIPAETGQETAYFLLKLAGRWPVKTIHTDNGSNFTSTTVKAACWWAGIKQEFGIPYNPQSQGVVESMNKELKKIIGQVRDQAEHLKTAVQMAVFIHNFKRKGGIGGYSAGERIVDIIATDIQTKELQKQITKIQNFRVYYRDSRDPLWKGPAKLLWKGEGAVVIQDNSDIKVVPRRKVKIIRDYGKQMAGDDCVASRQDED

Structure (SMILES) | IC50 [1] [µM] | CC50 ([2]; P4R5 cells) [µM] | EC50 [3] [µM] | IC50 [4] [µM] | IC50 [5] [µM] | CC50 ([2]; P4R5) [µM]
O=c1[nH]c2scc(-c3ccccc3)c2c(=O)n1O | > 10 | > 100 | 14 | 1.3 | 0.1 | –
Cc1sc2[nH]c(=O)n(O)c(=O)c2c1C | > 10 | – | 8.9 | 8.4 | 0.1 | 62
O=c1[nH]c2cc(-c3ccc(Cl)cc3)ccc2c(=O)n1O | > 10 | – | 4.5 | – | 0.2 | 9.9
O=c1[nH]c2sc(Cc3ccccc3)cc2c(=O)n1O | > 10 | > 100 | > 20 | 5 | 0.043 | –
O=c1[nH]c2scc(-c3ccc(Cl)cc3)c2c(=O)n1O | > 10 | > 100 | 7.4 | 2.1 | 0.04 | –
O=c1[nH]c2cc(-c3ccccc3)sc2c(=O)n1O | > 10 | – | 11 | 4.5 | 0.1 | 28
O=c1[nH]c2cc(-c3ccc(F)cc3)sc2c(=O)n1O | > 10 | > 100 | > 20 | 17 | 0.2 | –
O=c1[nH]c2c(c(=O)n1O)CN(Cc1ccccc1)CC2 | > 10 | – | – | > 100 | – | –
Cc1c(C(=O)O)sc2[nH]c(=O)n(O)c(=O)c12 | > 10 | > 100 | > 20 | 7.9 | 0.1 | –
Cc1csc2[nH]c(=O)n(O)c(=O)c12 | > 10 | – | > 20 | 12 | 0.1 | 81
O=c1[nH]c2cc(-c3ccccc3)ccc2c(=O)n1O | > 10 | – | 3.8 | 11 | 0.2 | 6
O=C1Cc2cc(-c3ccccc3)ccc2C(=O)N1O | > 10 | – | 16 | 2 | 1.3 | 19
O=c1[nH]c2sccc2c(=O)n1O | > 10 | – | 18 | 35 | 0.2 | 54
O=c1[nH]c2sc(-c3ccccc3)cc2c(=O)n1O | > 10 | > 100 | > 20 | 2.2 | 0.084 | –
O=c1[nH]c2cc(-c3ccc(Cl)cc3)sc2c(=O)n1O | > 10 | > 100 | > 20 | 23 | 0.07 | –
